Square brackets hold non-standard residues; d marks the D form. Peptide text beside a SMILES is read from it. ξ: configuration not given here. NMeY = CN[C@@H](Cc1ccc(O)cc1)C(=O)O; NMeF = CN[C@@H](Cc1ccccc1)C(=O)O; ξP = O=C(O)C1CCCN1; Ava = NCCCCC(=O)O
How the values were obtained:
[1] = molecular target: Kappa-type opioid receptor (Cavia porcellus, UniProt P41144); assay: Displacement of [3H]U69593 from kappa opioid receptor in guinea pig cortices membrane by liquid scintillation counting analysis; format: cell membranes
Sequence of Kappa-type opioid receptor (P41144 whole entry): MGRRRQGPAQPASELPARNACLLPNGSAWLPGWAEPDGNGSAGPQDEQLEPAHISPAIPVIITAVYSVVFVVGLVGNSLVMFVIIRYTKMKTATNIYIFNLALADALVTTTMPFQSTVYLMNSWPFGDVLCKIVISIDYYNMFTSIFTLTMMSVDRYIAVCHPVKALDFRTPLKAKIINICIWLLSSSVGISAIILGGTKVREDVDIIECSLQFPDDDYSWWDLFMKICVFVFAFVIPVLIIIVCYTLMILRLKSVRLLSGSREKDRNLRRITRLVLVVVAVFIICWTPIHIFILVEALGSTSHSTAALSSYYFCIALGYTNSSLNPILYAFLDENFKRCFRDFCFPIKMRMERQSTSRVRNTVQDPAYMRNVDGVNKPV
Method in brief: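 Competitive radioligand binding at the kappa (KOR) opioid receptor with [3H]-U69,593 as tracer; affinity expressed as Ki.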

[2] = molecular target: Mu-type opioid receptor (Rattus norvegicus, UniProt P33535); assay: Displacement of [3H]DAMGO from mu opioid receptor in rat brain membrane by liquid scintillation counting analysis; format: cell membranes
Sequence of Mu-type opioid receptor (P33535 whole entry): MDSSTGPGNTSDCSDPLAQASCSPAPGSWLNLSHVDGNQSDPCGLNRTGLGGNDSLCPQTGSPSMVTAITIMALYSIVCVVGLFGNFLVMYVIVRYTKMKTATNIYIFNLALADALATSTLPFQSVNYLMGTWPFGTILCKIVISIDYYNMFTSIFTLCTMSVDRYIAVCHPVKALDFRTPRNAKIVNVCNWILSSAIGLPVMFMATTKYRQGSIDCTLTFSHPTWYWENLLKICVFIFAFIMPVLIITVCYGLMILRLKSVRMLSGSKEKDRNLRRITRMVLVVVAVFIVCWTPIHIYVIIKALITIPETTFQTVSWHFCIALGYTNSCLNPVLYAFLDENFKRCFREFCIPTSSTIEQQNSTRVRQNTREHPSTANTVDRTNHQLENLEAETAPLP
Method in brief: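 Competitive radioligand binding at the mu (MOR) opioid receptor with [3H]-DAMGO as tracer; affinity expressed as Ki.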

Compound | Ki [1] | Ki [2]
CC(C)C[C@H]1CNC(=S)N1C[C@H](Cc1ccccc1)N(C)CCN(C)CCN1C[C@H](Cc2ccc(O)cc2)N(C)C1=S | 3420 nM | 7110 nM
CN[C@H](CNCC(=O)N(C)CCN(C)[C@H](CN[C@H](CN)CC(C)C)Cc1ccccc1)Cc1ccc(O)cc1 | 1110 nM | 1500 nM
CC(C)C[C@H]1CNC(=O)C(=O)N1C[C@H](Cc1ccccc1)N(C)CCN(C)CCN1C[C@H](Cc2ccc(O)cc2)N(C)C(=O)C1=O | 94200 nM | 15200 nM
CC(C)C[C@H]1CNCCN1C[C@H](Cc1ccccc1)N(C)CCN(C)CCN1CCN(C)[C@@H](Cc2ccc(O)cc2)C1 | 3120 nM | 2650 nM
CC(C)C[C@H]1CNC(=S)N1C[C@H](Cc1ccccc1)N(C)CCN1CCN(C[C@H](Cc2ccc(O)cc2)N(C)C)C1=S | 2300 nM | 740 nM
CC(C)C[C@H]1CNC(=N)N1C[C@H](Cc1ccccc1)N(C)CCN1CCN(C[C@H](Cc2ccc(O)cc2)N(C)C)C1=N | 11300 nM | 1080 nM
CC(C)C[C@H]1CNCCN1C[C@H](Cc1ccccc1)N(C)CCN1CCN(C[C@H](Cc2ccc(O)cc2)N(C)C)CC1 | 3430 nM | 1150 nM
CC(C)C[C@H]1CNC(=S)N1C[C@H](Cc1ccccc1)N(C)C[C@@H]1CCCN1C[C@H](Cc1ccc(O)cc1)N(C)C | 3320 nM | 430 nM
CC(C)C[C@H]1CNC(=O)C(=O)N1C[C@H](Cc1ccccc1)N(C)C[C@@H]1CCCN1C[C@H](Cc1ccc(O)cc1)N(C)C | 10600 nM | 250 nM
CC(C)C[C@@H](CN)NC[C@H](Cc1ccccc1)N(C)C[C@@H]1CCCN1C[C@H](Cc1ccc(O)cc1)N(C)C | 1280 nM | 60 nM
CC(C)C[C@H]1CNC(=S)N1C[C@H](Cc1ccccc1)N(C)CCCCCN1C[C@H](Cc2ccc(O)cc2)NC1=S | 9480 nM | 11000 nM
CC(C)CC(CN)NCC(Cc1ccccc1)N(C)CCCCCNCC(N)Cc1ccc(O)cc1 (stereo not drawn) | 1620 nM | 1790 nM
CC(C)C[C@H](NC(=O)[C@H](Cc1ccccc1)N(C)C(=O)CCCCNC(=O)[C@@H](N)Cc1ccc(O)cc1)C(N)=O (H-Y[Ava][NMeF]L-NH2) | 22500 nM | 38900 nM
CN[C@@H](Cc1ccc(O)cc1)C(=O)N1CCCC1C(=O)N(C)[C@@H](Cc1ccccc1)C(=O)N[C@@H](CC(C)C)C(N)=O (stereo partly drawn) (H-[NMeY][ξP][NMeF]L-NH2) | 2030 nM | 2140 nM

— ChEMBL document CHEMBL3351968, “Synthesis and analgesic activity of alkylated, reduced and constrained oligoheterocyclic peptidomimetic analogs of Leu-enkephalin” (Bioorg Med Chem Lett, 2014)
